Reference: article PMC3008401 (The Journal of infectious diseases, 2010)
Where a name gives a salt, the structure may show the parent alone. Read-outs that look alike come from different tables or passages of the source.

Legend:
[1] = test system: genotype 1b replicon cells; conditions: read-out: CC50 Measured by others (1b genotype); cited from earlier work
[2] = assay type: cell-based; conditions: human
In short: (§1)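 Huh-7.5 cells electroporated with in vitro transcribed luciferase replicon RNA (genotype 1b Bart79I-luc for line 1; full-length genotype 2a FL-J6/JFH-5′C19Rluc2AUbi for line 2). Seeded at ~2–3×10^4 cells/well, medium changed at 24 h then daily, serial compound dilutions, 4 replicates. At 72 h: 10% alamarBlue, 2 h at 37°C, fluorescence read. Normalized to untreated or DMSO controls. Mean ± SD.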

HCV J6-JFH (genotype 2a) = assay type: cell-based, Hepatitis C virus; conditions: SCH503034 alone at 2.5μM, 72hr
[3] = assay type: cell-based; conditions: human; remark: listed apart in the source
In short: as §1

[4] = estimated from preclinical animal data; cited from earlier work

Row | SMILES | CC50 [1] [µM] | CC50 at 72 h [2] [µM] | also measured
1 | CNC(=O)c1c(-c2ccc(F)cc2)oc2cc(N(CCO)S(C)(=O)=O)c(C3CC3)cc12 [HCV-796] | > 100 |  | 
2 | CC(C)(C)NC(=O)N[C@H](C(=O)N1C[C@H]2[C@@H]([C@H]1C(=O)NC(CC1CCC1)C(=O)C(N)=O)C2(C)C)C(C)(C)C (stereo partly drawn) [SCH-503034, Boceprevir] | > 100 | > 100 | decrease of viral replication (HCV J6-JFH (genotype 2a)): ~ 1 log; CC50 at 72 h [3]: > 100 µM
3 | Clc1ccc(Cn2c(CN3CCCC3)nc3ccccc32)cc1 [clemizole, clemizole hydrochloride] |  | 35 ± 0.5 | CC50 at 72 h [3]: 40 ± 5 µM; no observed adverse events level (NOAEL) [4]: 100 mg/kg/day
4 | CCC[C@H](NC(=O)[C@@H]1[C@H]2CCC[C@H]2CN1C(=O)[C@@H](NC(=O)[C@@H](NC(=O)c1cnccn1)C1CCCCC1)C(C)(C)C)C(=O)C(=O)NC1CC1 [VX-950, Telaprevir] | 26.7 to 82 |  | 
5 | CC(C)(C)OC(=O)N[C@H]1CCCCC/C=C\[C@@H]2C[C@@]2(C(=O)NS(=O)(=O)C2CC2)NC(=O)[C@@H]2C[C@@H](OC(=O)N3Cc4cccc(F)c4C3)CN2C1=O [ITMN-191] | > 50 |  | 
6 | NC(=O)c1ncn([C@@H]2O[C@H](CO)[C@@H](O)[C@H]2O)n1 [Ribavirin] |  | > 100 | 
7 | CC(C)[C@H](N)C(=O)O[C@@H]1[C@@H](CO)O[C@@H](n2ccc(N)nc2=O)[C@]1(C)O [NM-283, valopicitabine] | > 100 |  | 
